Values belong to the compound of their own block, whether it stands above or below them. Activity calls are given as the source filed them. The rule behind the calls is not given here.
Key:
Nucleic Acid [1] = experiment: Binding affinity to human telomeric G4 DNA of sequence 5'-FAM-d(GGG[TTAGGG]3)-TAMRA-3' assessed as change in melting temperature by FRET DNA melting assay; format: nucleic-acid assay
Nucleic Acid [2] = experiment: Binding affinity to human Duplex DNA of sequence 5'-FAM-dTATAGCTATA-HEG-TATAGCTATA-TAMRA-3' assessed as change in melting temperature by FRET DNA melting assay; format: nucleic-acid assay
A549 [3] = experiment: Cytotoxicity against human A549 cell after 72 hrs by SRB assay; format: functional, cell-based; conditions: A549, 72 h
IMR-90 (Homo sapiens) = experiment: Cytotoxicity against human IMR90 cell after 72 hrs by SRB assay; conditions: IMR-90, 72 h
MCF7 (Homo sapiens) [4] = experiment: Cytotoxicity against human MCF7 cell after 72 hrs by SRB assay; conditions: MCF7, 72 h
MCF7 [5] = experiment: Cytotoxicity against human MCF7 by SRB assay; format: functional, cell-based
MCF7 [6] = experiment: Cytotoxic activity in human MCF7 cell assessed as number of scenescence cell at 10 uM after 1 week; format: functional
In short: (§1)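 Long-term MCF7 or A549 cultures were dosed at the start and then re-dosed three times weekly. At each re-dose the medium was discarded, cells were PBS-washed, and fresh medium plus compound was added. For staining, 1 × 10^5 cells per well were plated in medium with compound. After 24 h they were stained for senescence-associated β-galactosidase, and blue cells were counted by microscopy.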

MCF7 [7] = experiment: Cytotoxic activity in human MCF7 cell assessed as number of scenescence cell at 10 uM after 3 weeks; format: functional; in short: as §1
MCF7 [8] = experiment: Cytotoxic activity in human MCF7 cell assessed as number of scenescence cell at 10 uM after 4 weeks; format: functional; in short: as §1
MCF7 [9] = experiment: Cytotoxic activity in human MCF7 cell assessed as number of scenescence cell at 10 uM after 5 weeks; format: functional; in short: as §1
MCF7 [10] = experiment: Cytotoxic activity in human MCF7 cell assessed by number of scenescence cell at 25 uM after 1 week; format: functional; in short: as §1
MCF7 [11] = experiment: Cytotoxic activity in human MCF7 cell assessed by number of scenescence cell at 25 uM after 3 weeks; format: functional; in short: as §1
MCF7 [12] = experiment: Cytotoxic activity in human MCF7 cell assessed by number of scenescence cell at 35 uM after 1 week; format: functional; in short: as §1
A549 [13] = experiment: Cytotoxic activity in human A549 cell assessed by number of scenescence cell at 10 uM after 1 weeks; format: functional; in short: as §1
A549 [14] = experiment: Cytotoxic activity in human A549 cell assessed by number of scenescence cell at 10 uM after 3 weeks; format: functional; in short: as §1
A549 [15] = experiment: Cytotoxic activity in human A549 cell assessed by number of scenescence cell at 10 uM after 4 weeks; format: functional; in short: as §1
A549 [16] = experiment: Cytotoxic activity in human A549 cell assessed by number of scenescence cell at 10 uM after 5 weeks; format: functional; in short: as §1
A549 [17] = experiment: Cytotoxic activity in human A549 cell assessed by number of scenescence cell at 25 uM after 1 week; format: functional; in short: as §1
A549 [18] = experiment: Cytotoxic activity in human A549 cell assessed by number of scenescence cell at 25 uM after 3 weeks; format: functional; in short: as §1
A549 [19] = experiment: Cytotoxic activity in human A549 cell assessed by number of scenescence cell at 25 uM after 4 weeks; format: functional; in short: as §1
A549 [20] = experiment: Cytotoxic activity in human A549 cell assessed by number of scenescence cell at 25 uM after 5 weeks; format: functional; in short: as §1
A549 [21] = experiment: Cytotoxic activity in human A549 cell assessed by number of scenescence cell at 35 uM after 1 week; format: functional; in short: as §1
A549 [22] = experiment: Cytotoxic activity in human A549 cell assessed by number of scenescence cell at 35 uM after 3 weeks; format: functional; in short: as §1
A549 [23] = experiment: Cytotoxic activity in human A549 cell assessed by number of scenescence cell at 35 uM after 4 weeks; format: functional; in short: as §1
A549 [24] = experiment: Cytotoxic activity in human A549 cell assessed by number of scenescence cell at 35 uM after 5 weeks; format: functional; in short: as §1
Nucleic Acid [25] = experiment: Telomere shortening in DNA assessed by measuring telomere length after 6 weeks; format: nucleic-acid assay
[26] = target: Telomerase reverse transcriptase (Homo sapiens) (UniProt O14746); experiment: Inhibition of Telomerase by TRAP-LIG assay
Sequence of Telomerase reverse transcriptase (Homo sapiens) (O14746 whole entry): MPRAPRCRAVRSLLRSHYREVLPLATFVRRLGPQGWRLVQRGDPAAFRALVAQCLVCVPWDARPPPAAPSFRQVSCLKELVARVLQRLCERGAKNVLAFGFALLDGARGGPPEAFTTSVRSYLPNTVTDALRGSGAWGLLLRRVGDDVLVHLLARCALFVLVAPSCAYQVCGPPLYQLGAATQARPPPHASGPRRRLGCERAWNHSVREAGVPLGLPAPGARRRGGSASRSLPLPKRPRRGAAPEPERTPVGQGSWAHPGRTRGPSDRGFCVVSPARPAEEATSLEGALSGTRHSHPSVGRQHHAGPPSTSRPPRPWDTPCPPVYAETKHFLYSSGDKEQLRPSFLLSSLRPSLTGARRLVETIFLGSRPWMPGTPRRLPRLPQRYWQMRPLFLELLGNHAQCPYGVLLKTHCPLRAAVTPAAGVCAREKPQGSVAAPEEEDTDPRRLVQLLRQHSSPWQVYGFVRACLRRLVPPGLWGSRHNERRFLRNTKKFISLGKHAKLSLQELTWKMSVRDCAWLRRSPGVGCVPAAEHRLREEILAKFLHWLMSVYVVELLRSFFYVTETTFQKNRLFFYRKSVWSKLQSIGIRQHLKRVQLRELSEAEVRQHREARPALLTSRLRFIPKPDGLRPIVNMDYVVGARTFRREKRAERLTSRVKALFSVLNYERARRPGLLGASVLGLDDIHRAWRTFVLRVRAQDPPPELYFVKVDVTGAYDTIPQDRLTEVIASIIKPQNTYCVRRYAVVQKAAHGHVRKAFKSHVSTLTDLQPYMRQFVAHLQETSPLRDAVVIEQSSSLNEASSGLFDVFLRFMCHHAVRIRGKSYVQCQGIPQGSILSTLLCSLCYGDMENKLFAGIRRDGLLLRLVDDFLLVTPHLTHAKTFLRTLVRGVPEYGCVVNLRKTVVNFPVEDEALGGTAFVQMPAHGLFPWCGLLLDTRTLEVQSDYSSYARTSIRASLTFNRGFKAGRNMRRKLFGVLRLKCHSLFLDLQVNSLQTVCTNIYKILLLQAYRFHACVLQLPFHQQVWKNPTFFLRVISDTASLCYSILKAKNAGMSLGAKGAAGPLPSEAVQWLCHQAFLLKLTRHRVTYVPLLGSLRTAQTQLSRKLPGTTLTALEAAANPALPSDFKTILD

MCF7 (Homo sapiens) [27] = experiment: Cytotoxicity against human MCF7 at 10 uM by assessed as population doublings SRB assay
[28] = Cytotoxicity against human IMR90 cell after 72 hrs by SRB assay; format: cell-based; conditions: IMR-90, 72 h
MCF7 [29] = experiment: Cytotoxicity against human MCF7 cell after 72 hrs by SRB assay; format: functional, cell-based; conditions: MCF7, 72 h
MCF7 [30] = experiment: Cytotoxic activity in human MCF7 cell assessed by number of scenescence cell at 5 uM after 4 weeks; format: functional; in short: as §1
MCF7 [31] = experiment: Cytotoxic activity in human MCF7 cell assessed by number of scenescence cell at 5 uM after 5 weeks; format: functional; in short: as §1
MCF7 [32] = experiment: Cytotoxic activity in human MCF7 cell assessed by number of scenescence cell at 15 uM after 4 weeks; format: functional; in short: as §1
MCF7 [33] = experiment: Cytotoxic activity in human MCF7 cell assessed by number of scenescence cell at 15 uM after 5 weeks; format: functional; in short: as §1

Structure (SMILES): O=C(Nc1ccc(NCCCN2CCCC2)cc1)c1cccc2c(=O)c3cccc(C(=O)Nc4ccc(NCCCN5CCCC5)cc4)c3[nH]c12
ΔTm (Nucleic Acid [1]): 33 °C
ΔTm (Nucleic Acid [2]): 2.5 °C
IC50 (A549 [3]): 66 µM
IC50 (IMR-90 (Homo sapiens)): > 100 µM

Structure (SMILES): O=C(CCn1ccnc1)Nc1ccc(NC(=O)c2cccc3c(=O)c4cccc(C(=O)Nc5ccc(NC(=O)CCn6ccnc6)cc5)c4[nH]c23)cc1
ΔTm (Nucleic Acid [1]): 15 °C
ΔTm (Nucleic Acid [2]): 0.5 °C
IC50 (A549 [3]): 19 µM
IC50 (IMR-90 (Homo sapiens)): > 100 µM

Structure (SMILES): CN(C)CCCNC(=O)c1cccc2c(=O)c3cccc(C(=O)NCCCN(C)C)c3[nH]c12
ΔTm (Nucleic Acid [1]): 7 °C
ΔTm (Nucleic Acid [2]): 1 °C
IC50 (A549 [3]): 62 µM
IC50 (IMR-90 (Homo sapiens)): > 100 µM

Structure (SMILES): CN(C)CCCNc1ccc(NC(=O)c2cccc3c(=O)c4cccc(C(=O)Nc5ccc(NCCCN(C)C)cc5)c4[nH]c23)cc1
ΔTm (Nucleic Acid [1]): 31 °C
ΔTm (Nucleic Acid [2]): 2.5 °C
IC50 (A549 [3]): > 100 µM
IC50 (IMR-90 (Homo sapiens)): > 100 µM

Structure (SMILES): O=C(CCN1CCCC1)Nc1ccc(NC(=O)c2cccc3c(=O)c4ccccc4[nH]c23)cc1
ΔTm (Nucleic Acid [1]): 11 °C
ΔTm (Nucleic Acid [2]): 0.5 °C
IC50 (A549 [3]): 16 µM
IC50 (MCF7 (Homo sapiens) [4]): 9 µM
IC50 (IMR-90 (Homo sapiens)): 7.5 µM

Structure (SMILES): O=C(CCN1CCCC1)Nc1cccc(NC(=O)c2cccc3c(=O)c4cccc(C(=O)Nc5cccc(NC(=O)CCN6CCCC6)c5)c4[nH]c23)c1
ΔTm (Nucleic Acid [1]): 29 °C
ΔTm (Nucleic Acid [2]): 3 °C
IC50 (A549 [3]): > 100 µM
IC50 (MCF7 [5]): 84 µM
Activity (MCF7 [6]): 2%
Activity (MCF7 [7]): 3%
Activity (MCF7 [8]): 0%
Activity (MCF7 [9]): 1%
Activity (MCF7 [10]): 3%
Activity (MCF7 [11]): 25%
Activity (MCF7 [12]): 12%
Activity (A549 [13]): 0%
Activity (A549 [14]): 12%
Activity (A549 [15]): 0%
Activity (A549 [16]): 0%
Activity (A549 [17]): 9%
Activity (A549 [18]): 21%
Activity (A549 [19]): 0%
Activity (A549 [20]): 0%
Activity (A549 [21]): 8%
Activity (A549 [22]): 30%
Activity (A549 [23]): 0%
Activity (A549 [24]): 0%
Activity (Nucleic Acid [25]): inactive
Activity [26]: inactive
IC50 (IMR-90 (Homo sapiens)): > 100 µM
Activity (MCF7 (Homo sapiens) [27]): 17.5

Structure (SMILES): Cn1cc(NC(=O)c2cccc3c(=O)c4cccc(C(=O)Nc5cc(C(=O)NCCCN6CCCC6)n(C)c5)c4[nH]c23)cc1C(=O)NCCCN1CCCC1
ΔTm (Nucleic Acid [1]): 15 °C
ΔTm (Nucleic Acid [2]): 0 °C
IC50 (A549 [3]): 21 µM
IC50 (IMR-90 (Homo sapiens)): > 100 µM

Structure (SMILES): O=C(Nc1ccc(NCCCN2CCOCC2)cc1)c1cccc2c(=O)c3cccc(C(=O)Nc4ccc(NCCCN5CCOCC5)cc4)c3[nH]c12
ΔTm (Nucleic Acid [1]): 20 °C
ΔTm (Nucleic Acid [2]): 0 °C
IC50 (A549 [3]): > 100 µM
IC50 (MCF7 (Homo sapiens) [4]): > 100 µM
IC50 (IMR-90 (Homo sapiens)): > 100 µM

Structure (SMILES): CN1CCN(CCCNc2ccc(NC(=O)c3cccc4c(=O)c5cccc(C(=O)Nc6ccc(NCCCN7CCN(C)CC7)cc6)c5[nH]c34)cc2)CC1
ΔTm (Nucleic Acid [1]): 28 °C
ΔTm (Nucleic Acid [2]): 1.5 °C
IC50 (A549 [3]): > 100 µM
IC50 (IMR-90 (Homo sapiens)): > 100 µM

Second part, led by results:

ΔTm (Nucleic Acid [1]): 24.5 °C
ΔTm (Nucleic Acid [2]): 0 °C
Structure (SMILES): O=C(CCNC1CCCCC1)Nc1ccc(NC(=O)c2cccc3c(=O)c4cccc(C(=O)Nc5ccc(NC(=O)CCNC6CCCCC6)cc5)c4[nH]c23)cc1
IC50 (A549 [3]): 31 µM
IC50 (IMR-90 (Homo sapiens)): > 100 µM

ΔTm (Nucleic Acid [1]): 25.5 °C
ΔTm (Nucleic Acid [2]): 0.5 °C
Structure (SMILES): O=C(CN1CCCC1)Nc1ccc(NC(=O)c2cccc3c(=O)c4cccc(C(=O)Nc5ccc(NC(=O)CN6CCCC6)cc5)c4[nH]c23)cc1
IC50 (A549 [3]): > 100 µM
IC50 (IMR-90 (Homo sapiens)): > 100 µM

ΔTm (Nucleic Acid [1]): 0 °C
ΔTm (Nucleic Acid [2]): 0 °C
Structure (SMILES): O=C(CCC(=O)N1CCCC1)Nc1ccc(NC(=O)c2cccc3c(=O)c4cccc(C(=O)Nc5ccc(NC(=O)CCC(=O)N6CCCC6)cc5)c4[nH]c23)cc1
IC50 (A549 [3]): 27 µM
IC50 (IMR-90 (Homo sapiens)): > 100 µM

ΔTm (Nucleic Acid [1]): 19 °C
ΔTm (Nucleic Acid [2]): 0 °C
Structure (SMILES): O=C(CCN1CCOCC1)Nc1ccc(NC(=O)c2cccc3c(=O)c4cccc(C(=O)Nc5ccc(NC(=O)CCN6CCOCC6)cc5)c4[nH]c23)cc1
IC50 (A549 [3]): > 100 µM
IC50 (MCF7 (Homo sapiens) [4]): > 100 µM
IC50 (IMR-90 (Homo sapiens)): > 100 µM

ΔTm (Nucleic Acid [1]): 31 °C
ΔTm (Nucleic Acid [2]): 1.5 °C
Structure (SMILES): CN1CCN(CCC(=O)Nc2ccc(NC(=O)c3cccc4c(=O)c5cccc(C(=O)Nc6ccc(NC(=O)CCN7CCN(C)CC7)cc6)c5[nH]c34)cc2)CC1
IC50 (A549 [3]): > 100 µM
IC50 (IMR-90 (Homo sapiens)): > 100 µM

ΔTm (Nucleic Acid [1]): 34 °C
ΔTm (Nucleic Acid [2]): 2.5 °C
Structure (SMILES): O=C(CCN1CCCC1)Nc1ccc(NC(=O)c2cccc3c(=O)c4cccc(C(=O)Nc5ccc(NC(=O)CCN6CCCC6)cc5)c4[nH]c23)cc1
IC50 (A549 [3]): 16 µM
IC50 (IMR-90 (Homo sapiens)): > 100 µM

ΔTm (Nucleic Acid [1]): 31 °C
ΔTm (Nucleic Acid [2]): 1.5 °C
Structure (SMILES): O=C(CCN1CCCCC1)Nc1ccc(NC(=O)c2cccc3c(=O)c4cccc(C(=O)Nc5ccc(NC(=O)CCN6CCCCC6)cc5)c4[nH]c23)cc1
IC50 (A549 [3]): > 100 µM
IC50 (IMR-90 (Homo sapiens)): > 100 µM

ΔTm (Nucleic Acid [1]): 22.5 °C
ΔTm (Nucleic Acid [2]): 0.75 °C
Structure (SMILES): O=C(CCCCN1CCCC1)Nc1ccc(NC(=O)c2cccc3c(=O)c4cccc(C(=O)Nc5ccc(NC(=O)CCCCN6CCCC6)cc5)c4[nH]c23)cc1
IC50 [28]: 2 µM
IC50 (A549 [3]): 43 µM
IC50 (MCF7 [29]): > 100 µM

ΔTm (Nucleic Acid [1]): 32 °C
ΔTm (Nucleic Acid [2]): 2.5 °C
Activity (Nucleic Acid [25]): inactive
Activity [26]: inactive
Structure (SMILES): CN(C)CCC(=O)Nc1ccc(NC(=O)c2cccc3c(=O)c4cccc(C(=O)Nc5ccc(NC(=O)CCN(C)C)cc5)c4[nH]c23)cc1
IC50 (A549 [3]): 15 µM
Activity (MCF7 [30]): 2%
Activity (MCF7 [31]): 2%
Activity (MCF7 [32]): 0%
Activity (MCF7 [33]): 5%
IC50 (IMR-90 (Homo sapiens)): > 100 µM

ΔTm (Nucleic Acid [1]): 15 °C
ΔTm (Nucleic Acid [2]): 0 °C
Structure (SMILES): O=C(CCCN1CCCC1)Nc1ccc(NC(=O)c2cccc3c(=O)c4cccc(C(=O)Nc5ccc(NC(=O)CCCN6CCCC6)cc5)c4[nH]c23)cc1
IC50 (A549 [3]): 8 µM
IC50 (IMR-90 (Homo sapiens)): > 100 µM

Reference: ChEMBL document CHEMBL1155326, “Design, synthesis and evaluation of 4,5-di-substituted acridone ligands with high G-quadruplex affinity and selectivity, together with low toxicity to normal cells” (Bioorg Med Chem Lett, 2009)
